According to ChEMBL document CHEMBL2321857, “Synthesis, topoisomerase-targeting activity and growth inhibition of lycobetaine analogs” (Bioorg Med Chem, 2013):
Calls of active or inactive are those of the source. The calls are words filed in the database; no cut-off is given here.

Legend:
[1] = target: DNA topoisomerase 2-beta (Homo sapiens) (UniProt Q02880); assay: Inhibition of human recombinant topoisomerase 2beta-mediated decatenation of kDNA at 100 uM after 60 mins by ethidium bromide staining based gel electrophoresis analysis
Chain of DNA topoisomerase 2-beta (Homo sapiens) (Q02880 whole entry): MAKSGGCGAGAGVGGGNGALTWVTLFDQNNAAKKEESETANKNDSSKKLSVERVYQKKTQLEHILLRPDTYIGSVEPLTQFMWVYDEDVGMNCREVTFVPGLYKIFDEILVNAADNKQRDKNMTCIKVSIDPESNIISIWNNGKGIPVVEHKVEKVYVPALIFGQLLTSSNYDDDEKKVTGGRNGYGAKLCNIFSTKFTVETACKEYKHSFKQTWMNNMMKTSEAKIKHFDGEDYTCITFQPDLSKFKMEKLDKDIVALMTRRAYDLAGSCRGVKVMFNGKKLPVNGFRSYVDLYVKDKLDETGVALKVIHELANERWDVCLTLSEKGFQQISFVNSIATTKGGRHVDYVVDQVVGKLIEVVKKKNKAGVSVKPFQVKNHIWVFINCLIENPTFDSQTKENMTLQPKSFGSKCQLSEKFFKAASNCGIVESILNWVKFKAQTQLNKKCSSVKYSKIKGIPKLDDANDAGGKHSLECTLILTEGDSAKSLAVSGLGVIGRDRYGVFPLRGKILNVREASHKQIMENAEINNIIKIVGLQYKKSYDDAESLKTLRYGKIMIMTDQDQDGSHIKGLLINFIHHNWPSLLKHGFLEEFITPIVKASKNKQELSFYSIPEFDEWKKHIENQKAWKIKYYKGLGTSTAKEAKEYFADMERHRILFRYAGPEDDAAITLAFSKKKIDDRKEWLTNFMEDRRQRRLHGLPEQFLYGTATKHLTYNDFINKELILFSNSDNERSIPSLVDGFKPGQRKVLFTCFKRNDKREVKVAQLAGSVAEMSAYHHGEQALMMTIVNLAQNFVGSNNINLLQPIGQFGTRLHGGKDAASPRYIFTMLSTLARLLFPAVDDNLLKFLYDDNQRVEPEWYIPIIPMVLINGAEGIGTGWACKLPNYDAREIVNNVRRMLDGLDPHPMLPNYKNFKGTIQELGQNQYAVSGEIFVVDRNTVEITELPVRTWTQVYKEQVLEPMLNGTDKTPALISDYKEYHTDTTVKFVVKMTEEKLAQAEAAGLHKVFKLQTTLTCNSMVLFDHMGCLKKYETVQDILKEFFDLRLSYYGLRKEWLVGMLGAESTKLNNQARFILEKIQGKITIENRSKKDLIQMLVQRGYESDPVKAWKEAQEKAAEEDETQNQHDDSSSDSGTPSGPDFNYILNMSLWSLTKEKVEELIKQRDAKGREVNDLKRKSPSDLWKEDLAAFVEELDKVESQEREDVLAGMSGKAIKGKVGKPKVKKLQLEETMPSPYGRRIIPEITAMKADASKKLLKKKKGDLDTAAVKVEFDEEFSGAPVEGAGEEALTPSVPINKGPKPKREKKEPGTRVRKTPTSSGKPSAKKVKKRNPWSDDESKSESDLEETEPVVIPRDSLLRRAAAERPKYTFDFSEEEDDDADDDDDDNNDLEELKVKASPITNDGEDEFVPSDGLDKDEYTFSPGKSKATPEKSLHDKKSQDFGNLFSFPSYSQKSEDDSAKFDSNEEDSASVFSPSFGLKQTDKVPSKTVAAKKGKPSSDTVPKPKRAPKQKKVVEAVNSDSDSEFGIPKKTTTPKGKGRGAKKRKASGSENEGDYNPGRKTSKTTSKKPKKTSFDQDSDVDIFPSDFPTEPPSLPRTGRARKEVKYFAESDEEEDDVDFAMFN
Outline: (§1)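 Recombinant human topo IIα or IIβ (40 ng) was incubated with 200 ng Crithidia kDNA. Buffer: 50 mM Tris/HCl pH 7.9, 120 mM KCl, 10 mM MgCl2, 1 mM ATP, 0.5 mM DTT, 0.5 mM EDTA, 0.03 mg/mL BSA. Incubation 60 min at 37 °C. Stopped with proteinase K/SDS, digested 30 min, run on 1% agarose and stained with ethidium bromide. Decatenated minicircle signal as T/C% vs DMSO; three experiments.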

[2] = target: DNA topoisomerase 2-alpha (Homo sapiens) (UniProt P11388); assay: Inhibition of human recombinant topoisomerase 2alpha-mediated decatenation of kDNA at 100 uM after 60 mins by ethidium bromide staining based gel electrophoresis analysis; outline: as §1
Chain of DNA topoisomerase 2-alpha (Homo sapiens) (P11388 whole entry): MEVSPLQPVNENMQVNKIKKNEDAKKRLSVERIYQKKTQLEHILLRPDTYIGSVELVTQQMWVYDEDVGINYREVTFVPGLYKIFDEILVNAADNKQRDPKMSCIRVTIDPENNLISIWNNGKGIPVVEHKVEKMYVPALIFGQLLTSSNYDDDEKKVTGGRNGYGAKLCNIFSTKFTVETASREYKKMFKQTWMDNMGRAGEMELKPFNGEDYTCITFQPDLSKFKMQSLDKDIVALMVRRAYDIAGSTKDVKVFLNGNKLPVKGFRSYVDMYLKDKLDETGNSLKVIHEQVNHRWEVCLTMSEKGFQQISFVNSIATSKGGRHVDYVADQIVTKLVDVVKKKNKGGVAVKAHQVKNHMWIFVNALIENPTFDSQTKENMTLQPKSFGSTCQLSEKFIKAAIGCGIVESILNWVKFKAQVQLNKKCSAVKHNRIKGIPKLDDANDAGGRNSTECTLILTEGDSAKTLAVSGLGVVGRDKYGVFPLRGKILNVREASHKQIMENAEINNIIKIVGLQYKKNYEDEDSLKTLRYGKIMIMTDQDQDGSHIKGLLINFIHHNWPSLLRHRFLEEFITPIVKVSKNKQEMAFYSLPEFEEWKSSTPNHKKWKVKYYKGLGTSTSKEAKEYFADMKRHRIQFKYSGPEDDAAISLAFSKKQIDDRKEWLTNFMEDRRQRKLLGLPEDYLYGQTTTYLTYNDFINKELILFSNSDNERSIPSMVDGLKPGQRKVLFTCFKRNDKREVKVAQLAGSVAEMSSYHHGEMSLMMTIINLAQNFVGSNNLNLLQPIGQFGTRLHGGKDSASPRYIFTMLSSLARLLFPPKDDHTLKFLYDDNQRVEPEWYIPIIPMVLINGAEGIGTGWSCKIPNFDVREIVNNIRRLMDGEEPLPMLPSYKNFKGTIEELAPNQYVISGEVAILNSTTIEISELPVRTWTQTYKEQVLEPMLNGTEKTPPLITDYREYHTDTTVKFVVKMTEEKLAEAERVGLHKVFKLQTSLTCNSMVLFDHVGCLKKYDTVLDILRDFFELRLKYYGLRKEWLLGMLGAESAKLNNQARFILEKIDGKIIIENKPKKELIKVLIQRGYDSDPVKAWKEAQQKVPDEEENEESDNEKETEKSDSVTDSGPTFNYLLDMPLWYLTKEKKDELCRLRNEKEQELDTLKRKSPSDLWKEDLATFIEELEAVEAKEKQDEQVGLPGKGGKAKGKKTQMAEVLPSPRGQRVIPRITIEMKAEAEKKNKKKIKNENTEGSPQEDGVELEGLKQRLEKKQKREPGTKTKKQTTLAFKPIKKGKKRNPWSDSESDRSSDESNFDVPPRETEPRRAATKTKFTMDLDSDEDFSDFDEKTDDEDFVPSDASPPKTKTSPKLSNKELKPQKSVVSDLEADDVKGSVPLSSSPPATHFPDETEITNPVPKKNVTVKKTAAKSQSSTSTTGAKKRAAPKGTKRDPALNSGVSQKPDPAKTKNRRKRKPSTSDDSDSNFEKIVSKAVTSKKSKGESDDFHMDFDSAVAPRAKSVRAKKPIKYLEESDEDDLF

[3] = target: T1, DNA topoisomerase 1 (Homo sapiens) (UniProt P11387); assay: Inhibition of human recombinant topoisomerase 1-mediated relaxation of supercoiled pUC18 plasmid DNA in human MCF7 cells nuclear extracts at 10 uM after 30 mins by ethidium bromide staining based gel electrophoresis analysis; type: cell-free
T1 sequence (whole entry): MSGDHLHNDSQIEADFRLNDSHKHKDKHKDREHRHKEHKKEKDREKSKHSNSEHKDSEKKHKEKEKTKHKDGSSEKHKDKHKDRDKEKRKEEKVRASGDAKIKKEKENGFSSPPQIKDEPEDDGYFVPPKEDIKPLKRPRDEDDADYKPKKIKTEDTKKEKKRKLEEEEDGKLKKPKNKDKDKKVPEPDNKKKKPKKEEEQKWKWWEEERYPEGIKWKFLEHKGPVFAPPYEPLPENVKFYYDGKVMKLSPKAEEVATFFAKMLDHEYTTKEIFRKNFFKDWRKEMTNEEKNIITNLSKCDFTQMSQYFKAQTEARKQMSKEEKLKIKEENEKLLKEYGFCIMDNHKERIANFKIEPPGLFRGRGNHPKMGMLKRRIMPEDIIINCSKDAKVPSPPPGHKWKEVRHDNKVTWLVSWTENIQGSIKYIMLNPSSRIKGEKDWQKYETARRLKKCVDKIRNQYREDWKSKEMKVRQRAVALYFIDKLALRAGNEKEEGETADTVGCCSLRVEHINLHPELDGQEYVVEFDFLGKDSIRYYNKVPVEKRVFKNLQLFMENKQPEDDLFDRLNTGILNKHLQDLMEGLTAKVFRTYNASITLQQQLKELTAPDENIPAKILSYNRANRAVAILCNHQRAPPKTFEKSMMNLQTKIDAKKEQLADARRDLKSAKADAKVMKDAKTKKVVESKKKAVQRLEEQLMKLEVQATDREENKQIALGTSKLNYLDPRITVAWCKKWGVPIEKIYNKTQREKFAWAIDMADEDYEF
Outline: (§2)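 Topo I activity came from MCF-7 nuclear extract (0.3 µL) acting on 250 ng supercoiled pUC18. Buffer: 10 mM Tris/HCl pH 7.9, 50 mM KCl, 10 mM MgCl2, 0.5 mM DTT, 0.5 mM EDTA, 0.03 mg/mL BSA, no ATP. Incubation 30 min at 37 °C. Stopped with SDS, then proteinase K digest. Run on 1% agarose TAE gel and stained with ethidium bromide afterward. Scored as lowest inhibiting concentration from 10, 30, 50 or 100 µM.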

[4] = Growth inhibition of human GXF251L cells after 72 hrs by SRB assay; type: functional; settings: GXF 251L
Outline: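 GXF251L gastric xenograft-derived cells in RPMI-1640 with 10% FCS were seeded at 6000 cells/well and grown 24 h. They were then exposed 72 h in serum-containing medium with 1% DMSO final. Cells were fixed with TCA for 1 h at 4 °C and stained with 0.4% SRB. Dye was dissolved in 10 mM Tris pH 10.5 and read at 570 nm. IC50 vs DMSO control; three independent experiments.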

[5] = target: T1, DNA topoisomerase 1 (Homo sapiens); assay: Inhibition of human recombinant topoisomerase 1-mediated relaxation of supercoiled pUC18 plasmid DNA in human MCF7 cells nuclear extracts at 100 uM after 30 mins by ethidium bromide staining based gel electrophoresis analysis; type: cell-free; outline: as §2
[6] = target: DNA topoisomerase 2-beta (Homo sapiens) (UniProt Q02880); assay: Inhibition of human recombinant topoisomerase 2beta-mediated decatenation of kDNA at 30 uM after 60 mins by ethidium bromide staining based gel electrophoresis analysis; outline: as §1
[7] = target: DNA topoisomerase 2-alpha (Homo sapiens) (UniProt P11388); assay: Inhibition of human recombinant topoisomerase 2alpha-mediated decatenation of kDNA at 50 uM after 60 mins by ethidium bromide staining based gel electrophoresis analysis; outline: as §1
[8] = target: T1, DNA topoisomerase 1 (Homo sapiens); assay: Inhibition of human recombinant topoisomerase 1-mediated relaxation of supercoiled pUC18 plasmid DNA in human MCF7 cells nuclear extracts at 50 uM after 30 mins by ethidium bromide staining based gel electrophoresis analysis; type: cell-free; outline: as §2
[9] = target: DNA topoisomerase 2-beta (Homo sapiens) (UniProt Q02880); assay: Inhibition of human recombinant topoisomerase 2beta-mediated decatenation of kDNA up to 50 uM after 60 mins by ethidium bromide staining based gel electrophoresis analysis; outline: as §1
[10] = target: DNA topoisomerase 2-alpha (Homo sapiens) (UniProt P11388); assay: Inhibition of human recombinant topoisomerase 2alpha-mediated decatenation of kDNA up to 50 uM after 60 mins by ethidium bromide staining based gel electrophoresis analysis; outline: as §1
[11] = target: T1, DNA topoisomerase 1 (Homo sapiens); assay: Stabilization of topoisomerase 1/DNA complex in human A431 cells; type: cell-based; settings: A-431
Outline: (§3)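 A431 cells were grown 72 h, then treated 1 h serum-free (10–100 µM; 1% DMSO control). Cells were lysed in sarkosyl TE buffer, and lysate was spun on a CsCl step gradient at 100,000 × g for 24 h at 20 °C. Fractions were measured by A260 and slot-blotted. Topo I, IIα or IIβ was immunodetected by chemiluminescence and expressed as T/C% per DNA content. Three experiments.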

[12] = target: DNA topoisomerase 2-beta (Homo sapiens) (UniProt Q02880); assay: Inhibition of topoisomerase 2beta in human A431 cells assessed as DNA peak fractions level after 1 hr by ICE assay; type: cell-based; settings: A-431; outline: as §3
[13] = target: DNA topoisomerase 2-alpha (Homo sapiens) (UniProt P11388); assay: Inhibition of topoisomerase 2alpha in human A431 cells assessed as DNA peak fractions level after 1 hr by ICE assay; type: cell-based; settings: A-431; outline: as §3

Structure (SMILES)	inhibition [3]	IC50 [4] [µM]	inhibition [5]	also measured
COc1ccc2c(c1)c1ccccc1c[n+]2C	Active	4		inhibition [1]: Active; inhibition [2]: Active
COc1ccc2c(c1)c1cc(OC)c(OC)cc1c[n+]2C	Active	7.8		inhibition [2]: Active
COc1ccc2ncc3cc4c(cc3c2c1)OCO4		12.1	inactive	
C[n+]1cc2cc3c(cc2c2cc(O)ccc21)OCO3	Active	1.6		inhibition [6]: Active; inhibition [7]: Active
c1ccc2c(c1)ncc1cc3c(cc12)OCO3 [TRISPHAERIDINE]		12	inactive	
COc1cc2cnc3ccc(O)cc3c2cc1OC		26	inactive	
COc1cc2c[n+](C)c3ccc(O)cc3c2cc1OC		18.8		inhibition [1]: inactive; inhibition [2]: inactive; inhibition [8]: Active
COc1ccc2c(c1)c1cc3c(cc1c[n+]2C)OCO3	Active	0.9		inhibition [6]: Active; inhibition [7]: Active
C[n+]1cc2cc3c(cc2c2ccccc21)OCO3	Active	1.9		inhibition [9]: inactive; inhibition [10]: inactive
Oc1ccc2ncc3cc4c(cc3c2c1)OCO4		17.3	inactive	
Oc1cc2c3c(c1)c1cc4c(cc1c[n+]3CC2)OCO4 [LYCOBETAINE]	Active	3.2		inhibition [6]: Active; inhibition [7]: Active; Activity [11]: inactive; inhibition [12]: Dose-dependent effect; inhibition [13]: Dose-dependent effect
COc1ccc2c(c1)c[n+](C)c1ccc(O)cc21	Active	5.4		inhibition [1]: inactive; inhibition [2]: inactive
COc1ccc2c(cnc3ccc(O)cc32)c1		> 50	inactive	
COc1ccc2cnc3ccc(O)cc3c2c1		40.6	inactive	
COc1ccc2ncc3cc(OC)c(OC)cc3c2c1		41.1	inactive	
COc1ccc2c[n+](C)c3ccc(O)cc3c2c1		8.4	inactive	inhibition [9]: inactive; inhibition [10]: inactive
